The text below walks through data of ChEMBL document CHEMBL3259639, “RE12 derivatives displaying Vaccinia H1-related phosphatase (VHR) inhibition in the presence of detergent and their anti-proliferative activity against HeLa cells” (Bioorg Med Chem, 2014).

Experiment [1] concerns HeLa. The experiment in a line: Antiproliferative activity against human HeLa cells after 48 hrs incubation by Alamar Blue assay. The class given is functional, cell-based. Put shortly:
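HeLa cells seeded at 3 x 10^3 cells/well, exposed to compounds for 48 h; Alamar Blue then added and incubated 3 h at 37 °C, 5% CO2; fluorescence read at 530 nm excitation/590 nm emission. IC50 taken from sigmoid dose-response curve.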
A general note: Alamar Blue is a resazurin reagent that responds to reducing activity.

Experiment [2] deals with HeLa. The experiment in a line: Antiproliferative activity against human HeLa cells at 20 uM after 48 hrs incubation by Alamar Blue assay. Format: functional, cell-based. In short, it runs like this: (§1)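 HeLa cells plated at 3 x 10^3 cells/well, treated 48 h at a single concentration (20 or 30 µM as per line); viability by Alamar Blue added for 3 h at 37 °C, 5% CO2, fluorescence at 530 nm ex/590 nm em; percent inhibition of proliferation.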

The test system of experiment [3] is HeLa. The experiment in a line: Antiproliferative activity against human HeLa cells at 30 uM after 48 hrs incubation by Alamar Blue assay. The class given is functional, cell-based. In short, it runs like this:
as §1

The target of experiment [4] is T1, Dual specificity protein phosphatase 3 (Homo sapiens, UniProt P51452). The following applies: 100 uM.
Target sequence in this assay (P51452 whole entry, looked up): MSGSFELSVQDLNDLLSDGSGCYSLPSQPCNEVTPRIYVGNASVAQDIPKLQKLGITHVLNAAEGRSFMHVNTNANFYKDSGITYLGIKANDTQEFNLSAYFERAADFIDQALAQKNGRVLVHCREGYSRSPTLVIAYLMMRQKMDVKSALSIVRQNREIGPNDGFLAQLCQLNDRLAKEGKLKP
The target of experiment [5] is T1, Dual specificity protein phosphatase 3. The experiment in a line: Inhibition of Vaccinia H1-related phosphatase (unknown origin) by fluorescence emission assay in presence of 0.001% NP-40.
Target sequence in this assay (P51452 whole entry): as the sequence (P51452 whole entry, looked up) above
For experiment [6] the target is unchanged. The experiment in a line: Inhibition of Vaccinia H1-related phosphatase (unknown origin) by fluorescence emission assay. Put shortly:
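Purified VHR (22 ng) preincubated with or without compound 30 min at 37 °C in 50 mM succinate, 1 mM EDTA, 150 mM NaCl, 1 mM DTT, pH 6.0, 0.001% NP-40; reaction begun with 10 µM O-methylfluorescein phosphate, 10 min at 37 °C; product fluorescence at 485 nm ex/530 nm em; IC50 from sigmoid dose-response curve.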
Target sequence in this assay (P51452 whole entry): as the sequence (P51452 whole entry, looked up) above

Activity calls are given as the source filed them. The rule behind the calls is not given here.

Consider `Cc1cccc(CN/C(CCCCc2ccc(OCc3cccc(Cl)c3)cc2)=C2\C(=O)OC(CO)C2=O)c1` (stereo unspecified), for which inhibition in the experiment on HeLa [1] was half-maximal at 7.8 µM (IC50).
On the same count and under the same terms, next, `Cc1cccc(CN/C(CCCCc2ccc(OCc3ccccc3Cl)cc2)=C2\C(=O)OC(CO)C2=O)c1` (stereo unspecified): 10.6 µM.
On to `Cc1cccc(CN/C(CCCCc2cccc(OCc3ccc(Cl)cc3)c2)=C2\C(=O)OC(CO)C2=O)c1` (stereo unspecified), for which the inhibition entry with HeLa [2] and in the experiment on HeLa [3] was “Active” each time.
As to `Cc1cccc(CN/C(CCCCc2ccccc2OCc2ccccc2Cl)=C2\C(=O)OC(CO)C2=O)c1` (stereo unspecified), the inhibition result in the experiment on HeLa [2] and in the experiment with HeLa [3] was “Active” each time.
For the compound `Cc1cccc(CN/C(CCCCc2ccccc2OCc2cccc(Cl)c2)=C2\C(=O)OC(CO)C2=O)c1` (stereo unspecified), the inhibition entry with HeLa [2] and in the experiment with HeLa [3] was “Active” throughout.
In the case of `CCCCCCCCCCCCCCC/C(NCc1cccc(C)c1)=C1/C(=O)OC(CO)C1=O` (stereo unspecified), the inhibition result with HeLa [2] and in the experiment on HeLa [3] was “Active” throughout. Further, in experiment [4], the inhibition entry was “inactive”. The IC50 (as a rule, the midpoint of a concentration-inhibition curve) in experiment [5] was more than 100 µM; in experiment [6], 1.6 µM.
Regarding `Cc1cccc(CN/C(CCCCc2cccc(OCc3ccccc3Cl)c2)=C2\C(=O)OC(CO)C2=O)c1` (stereo unspecified), the inhibition result in the experiment on HeLa [2] and in the experiment with HeLa [3] was “Active” throughout.
In the case of `Cc1cccc(CN/C(CCCCc2ccccc2OCc2ccc([N+](=O)[O-])cc2)=C2\C(=O)OC(CO)C2=O)c1` (stereo unspecified), the inhibition result with HeLa [2] and with HeLa [3] was “Active” each time.
Consider `Cc1cccc(CN/C(CCCCc2ccccc2OCc2ccc(Cl)cc2)=C2\C(=O)OC(CO)C2=O)c1` (stereo unspecified), for which the inhibition entry with HeLa [2] and with HeLa [3] was “Active” throughout.
On to `Cc1cccc(CN/C(CCCCc2cccc(OCc3cccc(Cl)c3)c2)=C2\C(=O)OC(CO)C2=O)c1` (stereo unspecified), for which the inhibition entry with HeLa [2] and in the experiment on HeLa [3] was “Active” in each case.
For the compound `Cc1cccc(CN/C(CCCCc2ccc(OCc3ccc(Cl)cc3)cc2)=C2\C(=O)OC(CO)C2=O)c1` (stereo unspecified), in the experiment with HeLa [3], the inhibition entry was “Active”.
As to `Cc1cccc(CN/C(CCCCc2ccccc2OCc2ccccc2)=C2\C(=O)OC(CO)C2=O)c1` (stereo unspecified), the inhibition entry in the experiment with HeLa [2] and in the experiment on HeLa [3] was “Active” throughout.
As for `Cc1cccc(CN/C(CCCCc2ccccc2OCc2ccc(C(F)(F)F)cc2)=C2\C(=O)OC(CO)C2=O)c1` (stereo unspecified), the inhibition result in the experiment with HeLa [2] and with HeLa [3] was “Active” throughout.
